Converted amounts (≈) assume the structure as drawn.
Tests used:
[1] = test system: Mycobacterium tuberculosis; assay: Antitubercular activity against Mycobacterium tuberculosis H37Rv by broth microdilution Alamar blue assay; assay type: functional
Procedure, shortened: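 Mtb H37Rv growth was measured by broth microdilution Alamar blue assay (MABA). Percentage inhibition at each concentration gave the MIC, defined as the lowest concentration preventing visible bacterial growth. Rifampicin served as positive control. Values are means of three experiments.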

[2] = test system: Panel NCI-60 (60 carcinoma cell lines); assay: Cytotoxicity against human NCI60 cells assessed as cell growth at 10 uM relative to control; assay type: cell-based
Procedure, shortened: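 Single-dose screen at 10 μM across the full NCI 60 cell line panel; read-out was percent cell growth.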

[3] = test system: A2058; assay: Cytotoxicity against human A2058 cells assessed as reduction in cell viability; assay type: functional, cell-based
[4] = test system: Vero; assay: Cytotoxicity against African green monkey Vero cells assessed as reduction in cell viability; assay type: cell-based; conditions: Chlorocebus sabaeus
[5] = test system: Plasmodium falciparum; assay: Antiplasmodial activity against Plasmodium falciparum W2 assessed as parasite growth inhibition relative to control; assay type: functional
[6] = test system: DU-145; assay: Cytotoxicity against human DU145 cells assessed as reduction in cell viability; assay type: functional, cell-based

SMILES	MIC [1] [µg/mL]	other results
CC1=C(O)[C@@](C)(CCCCC[C@H](C)CCCCc2ccc(O)cc2)OC1=O	> 128	–
C=C(C/C=C(\C)C(=O)N[C@H](C(=O)N1CCC[C@H]1c1nccs1)C(C)C)Cc1ccccc1	> 128	Activity [2]: > 90%
CO[C@H]1/C=C/O[C@@]2(C)Oc3c(C)c(O)c4c(O)c(c(/C=N/N5CCN(C)CC5)c(O)c4c3C2=O)NC(=O)/C(C)=C\C=C\[C@H](C)[C@H](O)[C@@H](C)[C@@H](O)[C@@H](C)[C@H](OC(C)=O)[C@@H]1C [RIFAMPIN]	0.1 (≈ 0.122 µM)	–
CC1=C(O)[C@@](C)(CCCCCCCCCCCCc2ccc(O)cc2)OC1=O	> 128	–
C/C(=C\C/C(=C\Cl)Cc1ccccc1)C(=O)N[C@H](C(=O)N1CCC[C@H]1c1nccs1)C(C)C	4.1 (≈ 8.43 µM)	IC50 [3]: 20 µM; IC50 [4]: > 128 µg/mL; growth inhibition (GI) [5]: 55%; IC50 [6]: 15 µM
CC1=C(O)[C@@](C)(CCCCC[C@H](C)CCCCc2ccc(O)c(O)c2)OC1=O	> 128	–
